Assay results taken from ChEMBL document CHEMBL4270599, “Synthesis of a 3'-C-ethynyl-β-d-ribofuranose purine nucleoside library: Discovery of C7-deazapurine analogs as potent antiproliferative nucleosides” (Eur J Med Chem, 2018).

Tests used:
[1] = test system: OVCAR-5; test: Growth inhibition of human OVCAR5 cells assessed as cell growth at 10^-8 M incubated for 48 hrs by sulforhodamine B assay relative to control; type: functional; settings: OVCAR-5, 48 h, read-out: Activity
[2] = test system: A549; test: Cytotoxicity against human A549 cells after 48 hrs by SRB assay; type: functional; settings: A549, 48 h; for CC50: read-out: pLC50 (the source's name) (converted)
[3] = test system: A549; test: Growth inhibition of human A549/ATCC cells assessed as cell growth at 10^-4 M incubated for 48 hrs by sulforhodamine B assay relative to control; type: functional; settings: A549, 48 h, read-out: Activity
[4] = test system: DU-145; test: Cytotoxicity against human DU145 cells after 48 hrs by SRB assay; type: functional; settings: DU-145, 48 h
[5] = test system: HCT-116; test: Growth inhibition of human HCT116 cells assessed as cell growth at 10^-7 M incubated for 48 hrs by sulforhodamine B assay relative to control; type: functional; settings: HCT-116, 48 h, read-out: Activity
[6] = test system: SN12C; test: Growth inhibition of human SN12C cells assessed as cell growth at 10^-7 M incubated for 48 hrs by sulforhodamine B assay relative to control; type: functional; settings: read-out: Activity
[7] = test system: RPMI-8226; test: Cytotoxicity against human RPMI8226 cells after 48 hrs by SRB assay; type: functional; settings: RPMI-8226, 48 h; for CC50: read-out: LC50 (the source's name)
[8] = test system: MDA-MB-435; test: Growth inhibition of human MDA-MB-435 cells assessed as cell growth at 10^-7 M incubated for 48 hrs by sulforhodamine B assay relative to control; type: functional; settings: MDA-MB-435, 48 h, read-out: Activity
[9] = test system: U-251; test: Growth inhibition of human U251 cells assessed as cell growth at 10^-4 M incubated for 48 hrs by sulforhodamine B assay relative to control; type: functional; settings: U-251, 48 h, read-out: Activity
[10] = test system: EKVX; test: Cytotoxicity against human EKVX cells after 48 hrs by SRB assay; type: functional; settings: for CC50: read-out: LC50 (the source's name)
[11] = test system: SK-OV-3; test: Growth inhibition of human SKOV3 cells assessed as cell growth at 10^-7 M incubated for 48 hrs by sulforhodamine B assay relative to control; type: functional; settings: SK-OV-3, 48 h, read-out: Activity
[12] = test system: RPMI-8226; test: Growth inhibition of human RPMI8226 cells assessed as cell growth at 10^-8 M incubated for 48 hrs by sulforhodamine B assay relative to control; type: functional; settings: RPMI-8226, 48 h, read-out: Activity
[13] = test system: ACHN; test: Growth inhibition of human ACHN cells assessed as cell growth at 10^-7 M incubated for 48 hrs by sulforhodamine B assay relative to control; type: functional; settings: read-out: Activity
[14] = test system: TK-10; test: Growth inhibition of human TK10 cells assessed as cell growth at 10^-8 M incubated for 48 hrs by sulforhodamine B assay relative to control; type: functional; settings: TK-10, 48 h, read-out: Activity
[15] = test system: PC-3; test: Cytotoxicity against human PC3 cells after 48 hrs by SRB assay; type: functional; settings: PC-3, 48 h; for CC50: read-out: LC50 (the source's name)
[16] = test system: Malme-3M; test: Growth inhibition of human MALME-3M cells assessed as cell growth at 10^-7 M incubated for 48 hrs by sulforhodamine B assay relative to control; type: functional; settings: read-out: Activity
[17] = test system: SK-OV-3; test: Growth inhibition of human SKOV3 cells assessed as cell growth at 10^-8 M incubated for 48 hrs by sulforhodamine B assay relative to control; type: functional; settings: SK-OV-3, 48 h, read-out: Activity
[18] = test system: CCRF-CEM; test: Cytotoxicity against human CCRF-CEM cells after 48 hrs by SRB assay; type: functional
[19] = test system: EKVX; test: Growth inhibition of human EKVX cells assessed as cell growth at 10^-8 M incubated for 48 hrs by sulforhodamine B assay relative to control; type: functional; settings: read-out: Activity
[20] = Antiproliferative activity against HMVEC-d cells after 4 days by Coulter counter method; type: cell-based; settings: Homo sapiens, 96 h
Outline: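 Primary HUVEC, primary HMVEC-d and the HMEC-1 line seeded at 20,000 cells/well in gelatin-coated plates in EC growth medium (EGM2). After overnight incubation, 5-fold compound dilutions added. Cells proliferated four days with compound, then trypsinized and counted by Coulter counter to derive IC₅₀.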

[21] = test system: KM12; test: Growth inhibition of human KM12 cells assessed as cell growth at 10^-7 M incubated for 48 hrs by sulforhodamine B assay relative to control; type: functional; settings: KM12, 48 h, read-out: Activity
[22] = test system: HOP-92; test: Growth inhibition of human HOP92 cells assessed as cell growth at 10^-7 M incubated for 48 hrs by sulforhodamine B assay relative to control; type: functional; settings: HOP-92, 48 h, read-out: Activity
[23] = test system: SW-620; test: Cytotoxicity against human SW620 cells after 48 hrs by SRB assay; type: functional; settings: SW-620, 48 h
[24] = test system: NCI-H226; test: Growth inhibition of human NCI-H226 cells assessed as cell growth at 10^-6 M incubated for 48 hrs by sulforhodamine B assay relative to control; type: functional; settings: NCI-H226, 48 h, read-out: Activity
[25] = test system: SW-620; test: Growth inhibition of human SW620 cells assessed as cell growth at 10^-5 M incubated for 48 hrs by sulforhodamine B assay relative to control; type: functional; settings: SW-620, 48 h, read-out: Activity
[26] = test system: HCC 2998; test: Growth inhibition of human HCC2998 cells assessed as cell growth at 10^-6 M incubated for 48 hrs by sulforhodamine B assay relative to control; type: functional; settings: HCC 2998, 48 h, read-out: Activity
[27] = test system: OVCAR-4; test: Growth inhibition of human OVCAR4 cells assessed as cell growth at 10^-4 M incubated for 48 hrs by sulforhodamine B assay relative to control; type: functional; settings: OVCAR-4, 48 h, read-out: Activity
[28] = test system: HL-60(TB); test: Growth inhibition of human HL-60(TB) cells assessed as cell growth at 10^-5 M incubated for 48 hrs by sulforhodamine B assay relative to control; type: functional; settings: HL-60, 48 h, read-out: Activity
[29] = test system: Malme-3M; test: Growth inhibition of human MALME-3M cells assessed as cell growth at 10^-5 M incubated for 48 hrs by sulforhodamine B assay relative to control; type: functional; settings: read-out: Activity
[30] = test system: PC-3; test: Growth inhibition of human PC3 cells assessed as cell growth at 10^-5 M incubated for 48 hrs by sulforhodamine B assay relative to control; type: functional; settings: PC-3, 48 h, read-out: Activity
[31] = test system: COLO 205; test: Growth inhibition of human COLO205 cells assessed as cell growth at 10^-5 M incubated for 48 hrs by sulforhodamine B assay relative to control; type: functional; settings: COLO 205, 48 h, read-out: Activity
[32] = read-out: pLC50 (the source's name) (converted)
[33] = read-out: LC50 (the source's name)

C#C[C@@]1(O)[C@@H](CO)O[C@@H](n2cc(Cl)c3c(N)ncnc32)[C@@H]1O
growth at 0.01 µM [1]: 95 to 97%
GI50 ([2]; read-out: GI50): 138 to 237 nM
CC50 [2]: > 100000 nM
growth at 100 µM [3]: 8 to 12%
GI50 ([4]; read-out: GI50): 109 to 159 nM
TGI ([4]; read-out: TGI): 27000 to 100000 nM
CC50 [4, 32]: > 100000 nM
growth at 0.1 µM [5]: 4 to 5%
growth at 0.1 µM [6]: 53 to 72%
GI50 ([7]; read-out: GI50): 144 to 159 nM
CC50 [7]: > 100000 nM
TGI ([7]; read-out: TGI): 521 to 708 nM
growth at 0.1 µM [8]: 60 to 69%
growth at 100 µM [9]: 1%
GI50 ([10]; read-out: GI50): 260 to 262 nM
CC50 [10]: > 100000 nM
TGI ([10]; read-out: TGI): 2410 to 2460 nM
GI50 ([10]; read-out: pGI50 (converted)): 263 nM
growth at 0.1 µM [11]: 56 to 72%
growth at 0.01 µM [12]: 99 to 100%
growth at 0.1 µM [13]: 72%
growth at 0.01 µM [14]: 96 to 105%
GI50 ([15]; read-out: GI50): 173 to 211 nM
CC50 [15]: > 100000 nM
TGI ([15]; read-out: TGI): 3520 to 4540 nM
growth at 0.1 µM [16]: 79 to 80%
growth at 0.01 µM [17]: 84 to 94%
GI50 ([18]; read-out: GI50): 239 to 257 nM
CC50 [18, 33]: > 100000 nM
TGI ([18]; read-out: TGI): > 100000 nM
TGI ([18]; read-out: pTGI): > 100000 nM
growth at 0.01 µM [19]: 83 to 89%
IC50 [20]: < 1.28 nM
growth at 0.1 µM [21]: 55 to 60%
growth at 0.1 µM [22]: 90%
GI50 ([23]; read-out: GI50): 51.3 to 98 nM
TGI ([23]; read-out: TGI): > 100000 nM
CC50 [23, 32]: > 100000 nM

C#C[C@@]1(O)[C@@H](CO)O[C@@H](n2cc(F)c3c(N)ncnc32)[C@@H]1O
growth at 0.01 µM [1]: 96%
growth at 1 µM [24]: 32%
TGI ([2]; read-out: TGI): 2640 nM
GI50 ([2]; read-out: pGI50 (converted)): 380 nM
CC50 [2]: > 100000 nM
TGI ([2]; read-out: pTGI (converted)): 2630 nM
CC50 [4, 33]: > 100000 nM
TGI ([4]; read-out: TGI): 13400 nM
GI50 ([4]; read-out: pGI50 (converted)): 355 nM
TGI ([4]; read-out: pTGI (converted)): 13500 nM
growth at 0.1 µM [5]: 60%
growth at 0.1 µM [6]: 80%
growth at 10 µM [25]: -5%
growth at 1 µM [26]: 37%
CC50 [7]: > 100000 nM
TGI ([7]; read-out: TGI): 1980 nM
GI50 ([7]; read-out: pGI50 (converted)): 219 nM
TGI ([7]; read-out: pTGI (converted)): 2000 nM
growth at 100 µM [27]: -25%
growth at 0.1 µM [8]: 86%
growth at 10 µM [28]: -17%
growth at 100 µM [9]: -18%
growth at 10 µM [29]: -34%
CC50 [10]: > 100000 nM
TGI ([10]; read-out: TGI): 11300 nM
GI50 ([10]; read-out: pGI50 (converted)): 676 nM
TGI ([10]; read-out: pTGI (converted)): 11200 nM
growth at 0.1 µM [11]: 81%
growth at 0.01 µM [12]: 94%
growth at 0.1 µM [13]: 75%
growth at 0.01 µM [14]: 95%
CC50 [15]: > 100000 nM
TGI ([15]; read-out: TGI): 3240 nM
GI50 ([15]; read-out: pGI50 (converted)): 295 nM
TGI ([15]; read-out: pTGI (converted)): 3240 nM
growth at 0.1 µM [16]: 98%
growth at 0.01 µM [17]: 96%
TGI ([18]; read-out: TGI): > 100000 nM
GI50 ([18]; read-out: pGI50 (converted)): 339 nM
CC50 [18, 32]: > 100000 nM
TGI ([18]; read-out: pTGI): > 100000 nM
growth at 0.01 µM [19]: 94%
growth at 10 µM [30]: -10%
IC50 [20]: < 1.28 nM
growth at 10 µM [31]: -52%
growth at 0.1 µM [21]: 85%
growth at 0.1 µM [22]: -1%
CC50 [23, 33]: > 100000 nM
TGI ([23]; read-out: TGI): 2900 nM
GI50 ([23]; read-out: pGI50 (converted)): 158 nM
TGI ([23]; read-out: pTGI (converted)): 2880 nM
